≈ marks a conversion by molar mass, not a printed value.
Tests used:
Assay type in all cases: functional
Streptococcus pneumoniae [1] = test: Antimicrobial activity against drug-resistant Streptococcus pneumoniae isolate 1077 by NCCLS M7-A7 method
Streptococcus pneumoniae [2] = test: Antimicrobial activity against drug-resistant Streptococcus pneumoniae isolate 3009 after 19 passages with moxifloxacin measured after 10 antibiotic-free subculture by multi-step resistance selection technique
Procedure, shortened: (§1)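 Mutants selected by daily broth passage in subinhibitory drug in cation-adjusted Mueller-Hinton broth with 5% lysed horse blood. Stability was tested by 10 daily passages on blood agar without antibiotic, then macrodilution MIC.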

Streptococcus pneumoniae [3] = test: Antimicrobial activity against drug-resistant Streptococcus pneumoniae isolate 3009 after 18 passages with levofloxacin measured after 10 antibiotic-free subculture by multi-step resistance selection technique; procedure, shortened: as §1
Streptococcus pneumoniae [4] = test: Antimicrobial activity against drug-resistant Streptococcus pneumoniae isolate 1077 after 29 passages with azithromycin measured after 10 antibiotic-free subculture by multi-step resistance selection technique; procedure, shortened: as §1
Streptococcus pneumoniae [5] = test: Antimicrobial activity against drug-resistant Streptococcus pneumoniae isolate 3274 by NCCLS M7-A7 method
Streptococcus pneumoniae [6] = test: Antimicrobial activity against drug-resistant Streptococcus pneumoniae isolate 24 by NCCLS M7-A7 method
Streptococcus pneumoniae [7] = test: Antimicrobial activity against drug-resistant Streptococcus pneumoniae isolate 3665 after 38 passages with moxifloxacin measured after 10 antibiotic-free subculture by multi-step resistance selection technique
Streptococcus pneumoniae [8] = test: Antimicrobial activity against drug-resistant Streptococcus pneumoniae isolate 1635 after 49 passages with clarithromycin measured after 10 antibiotic-free subculture by multi-step resistance selection technique
Streptococcus pneumoniae [9] = test: Antimicrobial activity against drug-resistant Streptococcus pneumoniae isolate 3676 after 50 passages with moxifloxacin measured after 10 antibiotic-free subculture by multi-step resistance selection technique
Streptococcus pneumoniae [10] = test: Antimicrobial activity against drug-resistant Streptococcus pneumoniae isolate 3243 after 50 passages by multi-step resistance selection technique
Procedure, shortened: (§2)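 Daily serial passage in subinhibitory drug levels in 1 ml cation-adjusted Mueller-Hinton broth with 5% lysed horse blood; fresh broth for tigecycline. Each day, 10 μl were taken from the tube one to two dilutions below the MIC whose turbidity matched the growth control, and used to set the next MIC. […] MIC by macrodilution.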

Streptococcus pneumoniae [11] = test: Antimicrobial activity against drug-resistant Streptococcus pneumoniae isolate 3665 after 14 passages with Telithromycin measured after 10 antibiotic-free subculture by multi-step resistance selection technique
Streptococcus pneumoniae [12] = test: Antimicrobial activity against drug-resistant Streptococcus pneumoniae isolate 2527 by NCCLS M7-A7 method
Streptococcus pneumoniae [13] = test: Antimicrobial activity against drug-resistant Streptococcus pneumoniae isolate 3665 after 26 passages with clarithromycin measured after 10 antibiotic-free subculture by multi-step resistance selection technique
Streptococcus pneumoniae [14] = test: Antimicrobial activity against drug-resistant Streptococcus pneumoniae isolate 3009 after 25 passages with clarithromycin measured after 10 antibiotic-free subculture by multi-step resistance selection technique
Streptococcus pneumoniae [15] = test: Antimicrobial activity against drug-resistant Streptococcus pneumoniae isolate 1077 after 50 passages by multi-step resistance selection technique
Procedure, shortened: (§3)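 Daily serial passage in subinhibitory drug levels in 1 ml cation-adjusted Mueller-Hinton broth with 5% lysed horse blood; fresh broth for tigecycline. Each day, 10 μl were taken from the tube one to two dilutions below the MIC whose turbidity matched the growth control, and used to set the next MIC. MIC by macrodilution.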

Streptococcus pneumoniae [16] = test: Antimicrobial activity against drug-resistant Streptococcus pneumoniae isolate 3413 by NCCLS M7-A7 method
Streptococcus pneumoniae [17] = test: Antimicrobial activity against drug-resistant Streptococcus pneumoniae isolate 3243 after 33 passages with azithromycin measured after 10 antibiotic-free subculture by multi-step resistance selection technique; procedure, shortened: as §1
Streptococcus pneumoniae [18] = test: Antimicrobial activity against drug-resistant Streptococcus pneumoniae isolate 3243 after 20 passages with moxifloxacin measured after 10 antibiotic-free subculture by multi-step resistance selection technique; procedure, shortened: as §1
Streptococcus pneumoniae [19] = test: Antimicrobial activity against drug-resistant Streptococcus pneumoniae isolate 3676 after 14 passages with Telithromycin measured after 10 antibiotic-free subculture by multi-step resistance selection technique
Streptococcus pneumoniae [20] = test: Antimicrobial activity against drug-resistant Streptococcus pneumoniae isolate 24 after 50 passages with moxifloxacin measured after 10 antibiotic-free subculture by multi-step resistance selection technique; procedure, shortened: as §1
Streptococcus pneumoniae [21] = test: Antimicrobial activity against drug-resistant Streptococcus pneumoniae isolate 1635 after 14 passages with clindamycin measured after 10 antibiotic-free subculture by multi-step resistance selection technique
Streptococcus pneumoniae [22] = test: Antimicrobial activity against drug-resistant Streptococcus pneumoniae isolate 3676 after 44 passages with clarithromycin measured after 10 antibiotic-free subculture by multi-step resistance selection technique
Streptococcus pneumoniae [23] = test: Antimicrobial activity against drug-resistant Streptococcus pneumoniae isolate 3009 by NCCLS M7-A7 method
Streptococcus pneumoniae [24] = test: Antimicrobial activity against drug-resistant Streptococcus pneumoniae isolate 1635 after 14 passages with azithromycin measured after 10 antibiotic-free subculture by multi-step resistance selection technique; procedure, shortened: as §1
Streptococcus pneumoniae [25] = test: Antimicrobial activity against drug-resistant Streptococcus pneumoniae isolate 1076 after 35 passages with moxifloxacin measured after 10 antibiotic-free subculture by multi-step resistance selection technique; procedure, shortened: as §1
Streptococcus pneumoniae [26] = test: Antimicrobial activity against drug-resistant Streptococcus pneumoniae isolate 3413 after 50 passages by multi-step resistance selection technique; procedure, shortened: as §3
Streptococcus pneumoniae [27] = test: Antimicrobial activity against drug-resistant Streptococcus pneumoniae isolate 1076 after 50 passages by multi-step resistance selection technique; procedure, shortened: as §2
Streptococcus pneumoniae [28] = test: Antimicrobial activity against drug-resistant Streptococcus pneumoniae isolate 3274 after 50 passages by multi-step resistance selection technique; procedure, shortened: as §3
Streptococcus pneumoniae [29] = test: Antimicrobial activity against drug-resistant Streptococcus pneumoniae isolate 37 by NCCLS M7-A7 method
Streptococcus pneumoniae [30] = test: Antimicrobial activity against drug-resistant Streptococcus pneumoniae isolate 3676 by NCCLS M7-A7 method
Streptococcus pneumoniae [31] = test: Antimicrobial activity against drug-resistant Streptococcus pneumoniae isolate 24 after 14 passages with Telithromycin measured after 10 antibiotic-free subculture by multi-step resistance selection technique; procedure, shortened: as §1
Streptococcus pneumoniae [32] = test: Antimicrobial activity against drug-resistant Streptococcus pneumoniae isolate 2527 after 14 passages with gemifloxacin measured after 10 antibiotic-free subculture by multi-step resistance selection technique; procedure, shortened: as §1
Streptococcus pneumoniae [33] = test: Antimicrobial activity against drug-resistant Streptococcus pneumoniae isolate 24 after 50 passages by multi-step resistance selection technique; procedure, shortened: as §3
Streptococcus pneumoniae [34] = test: Antimicrobial activity against drug-resistant Streptococcus pneumoniae isolate 37 after 14 passages with Telithromycin measured after 10 antibiotic-free subculture by multi-step resistance selection technique
Streptococcus pneumoniae [35] = test: Antimicrobial activity against drug-resistant Streptococcus pneumoniae isolate 3243 after 29 passages with Telithromycin measured after 10 antibiotic-free subculture by multi-step resistance selection technique; procedure, shortened: as §1
Streptococcus pneumoniae [36] = test: Antimicrobial activity against drug-resistant Streptococcus pneumoniae isolate 37 after 50 passages by multi-step resistance selection technique
Procedure, shortened: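 Daily serial passage in broth at subinhibitory drug levels: 1 ml cation-adjusted Mueller-Hinton broth with 5% lysed horse blood; fresh broth for tigecycline. Each day 10 μl inoculum taken from the tube one to two dilutions below MIC matching growth-control turbidity, used to set next MIC.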

Streptococcus pneumoniae [37] = test: Antimicrobial activity against drug-resistant Streptococcus pneumoniae isolate 3665 by NCCLS M7-A7 method
Streptococcus pneumoniae [38] = test: Antimicrobial activity against drug-resistant Streptococcus pneumoniae isolate 3243 by NCCLS M7-A7 method
Streptococcus pneumoniae [39] = test: Antimicrobial activity against drug-resistant Streptococcus pneumoniae isolate 1635 after 50 passages by multi-step resistance selection technique; procedure, shortened: as §3
Streptococcus pneumoniae [40] = test: Antimicrobial activity against drug-resistant Streptococcus pneumoniae isolate 3009 after 21 passages with gemifloxacin measured after 10 antibiotic-free subculture by multi-step resistance selection technique; procedure, shortened: as §1

SMILES: CO/N=C(\C(=O)N[C@@H]1C(=O)N2C(C(=O)O)=C(CSc3nc(=O)c(O)nn3C)CS[C@H]12)c1csc(N)n1 [CEFTRIAXONE]
- MIC (Streptococcus pneumoniae [1]): 0.016 µg/mL (≈ 0.0289 µM)
- MIC (Streptococcus pneumoniae [2]): 0.03 µg/mL (≈ 0.0541 µM)
- MIC (Streptococcus pneumoniae [3]): 0.016 µg/mL (≈ 0.0289 µM)
- MIC (Streptococcus pneumoniae [4]): 0.03 µg/mL (≈ 0.0541 µM)
- MIC (Streptococcus pneumoniae [5]): 0.125 µg/mL (≈ 0.225 µM)
- MIC (Streptococcus pneumoniae [6]): 1 µg/mL (≈ 1.8 µM)
- MIC (Streptococcus pneumoniae [7]): 0.06 µg/mL (≈ 0.108 µM)
- MIC (Streptococcus pneumoniae [8]): 0.016 µg/mL (≈ 0.0289 µM)
- MIC (Streptococcus pneumoniae [9]): 0.03 µg/mL (≈ 0.0541 µM)
- MIC (Streptococcus pneumoniae [10]): 0.25 µg/mL (≈ 0.451 µM)
- MIC (Streptococcus pneumoniae [11]): 0.06 µg/mL (≈ 0.108 µM)
- MIC (Streptococcus pneumoniae [12]): 2 µg/mL (≈ 3.61 µM)
- MIC (Streptococcus pneumoniae [13]): 0.03 µg/mL (≈ 0.0541 µM)
- MIC (Streptococcus pneumoniae [14]): 0.016 µg/mL (≈ 0.0289 µM)
- MIC (Streptococcus pneumoniae [15]): 0.016 µg/mL (≈ 0.0289 µM)
- MIC (Streptococcus pneumoniae [16]): 1 µg/mL (≈ 1.8 µM)
- MIC (Streptococcus pneumoniae [17]): 0.125 µg/mL (≈ 0.225 µM)
- MIC (Streptococcus pneumoniae [18]): 0.06 µg/mL (≈ 0.108 µM)
- MIC (Streptococcus pneumoniae [19]): 0.06 µg/mL (≈ 0.108 µM)
- MIC (Streptococcus pneumoniae [20]): 1 µg/mL (≈ 1.8 µM)
- MIC (Streptococcus pneumoniae [21]): 0.016 µg/mL (≈ 0.0289 µM)
- MIC (Streptococcus pneumoniae [22]): 0.03 µg/mL (≈ 0.0541 µM)
- MIC (Streptococcus pneumoniae [23]): 0.03 µg/mL (≈ 0.0541 µM)
- MIC (Streptococcus pneumoniae [24]): 0.016 µg/mL (≈ 0.0289 µM)
- MIC (Streptococcus pneumoniae [25]): 0.016 µg/mL (≈ 0.0289 µM)
- MIC (Streptococcus pneumoniae [26]): 1 µg/mL (≈ 1.8 µM)
- MIC (Streptococcus pneumoniae [27]): 0.016 µg/mL (≈ 0.0289 µM)
- MIC (Streptococcus pneumoniae [28]): 0.25 µg/mL (≈ 0.451 µM)
- MIC (Streptococcus pneumoniae [29]): 2 µg/mL (≈ 3.61 µM)
- MIC (Streptococcus pneumoniae [30]): 0.03 µg/mL (≈ 0.0541 µM)
- MIC (Streptococcus pneumoniae [31]): 2 µg/mL (≈ 3.61 µM)
- MIC (Streptococcus pneumoniae [32]): 1 µg/mL (≈ 1.8 µM)
- MIC (Streptococcus pneumoniae [33]): 2 µg/mL (≈ 3.61 µM)
- MIC (Streptococcus pneumoniae [34]): 2 µg/mL (≈ 3.61 µM)
- MIC (Streptococcus pneumoniae [35]): 0.125 µg/mL (≈ 0.225 µM)
- MIC (Streptococcus pneumoniae [36]): 1 µg/mL (≈ 1.8 µM)
- MIC (Streptococcus pneumoniae [37]): 0.06 µg/mL (≈ 0.108 µM)
- MIC (Streptococcus pneumoniae [38]): 0.125 µg/mL (≈ 0.225 µM)
- MIC (Streptococcus pneumoniae [39]): 0.03 µg/mL (≈ 0.0541 µM)
- MIC (Streptococcus pneumoniae [40]): 0.03 µg/mL (≈ 0.0541 µM)

— ChEMBL document CHEMBL1151428, “Capability of 11 antipneumococcal antibiotics to select for resistance by multistep and single-step methodologies” (2007)
